# Paper PMC10613959 (Toxicological Sciences, 2023)
# Like-named read-outs stand apart in the source and are kept apart here.
# What was measured:
# [1] = Blood partitioning assay for Rbp; assay type: in vitro ADME; settings: both, human
# In short: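 Fresh pooled mixed-gender human whole blood (lithium heparin) and reference plasma centrifuged from the same blood were each incubated with 5 µM test compound at 37°C, n = 3. Reactions were stopped at 0 and 60 min. Rbp was derived by LC-MS/MS from test compound concentration in control plasma versus whole-blood supernatant. Chlorthalidone 5 µM served as positive control.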
# Cross filtration = assay type: in vitro ADME; settings: both, human, pooled human plasma
# In short: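 Modified cross-ultrafiltration: 10 µM test compound in pooled mixed-gender human plasma, 60 min at 37°C, n = 3, then ultrafiltered beside blank plasma. Each retentate was mixed into the partner filtrate and the regenerated samples analysed by LC-MS/MS. Warfarin 10 µM was positive control. Stability was checked at 60 min against non-incubated control. Recovery-corrected mean PPB from filtrate; Fup = 100 − PPB.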
# [2] = Metabolic stability in primary human hepatocytes in suspension; assay type: in vitro ADME; settings: human, cryopreserved human hepatocytes in suspension (5 donor pool)
# In short: (§1)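 Cryopreserved human hepatocytes (5-donor pool, 0.8 × 10^6 cells/ml) in Williams E medium (25 mM HEPES, 2 mM L-glutamine) were incubated with test compound at 0.1, 1 and 10 µM, 37°C, n = 3. Sampled at 0, 15, 60, 90, 180 and 240 min; solvent ≤0.5% DMSO or 1% ACN. Heat-inactivated hepatocytes were the negative control. Parent loss was measured by LC-MS. CLint = −k·V (k, slope of log concentration vs time; V, incubation volume/cell number).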
# human hepatocytes = assay: as above; assay type: in vitro ADME
# In short: as §1
# [3] = Skin absorption parameters; design: species or system human; settings: Fitted
# In short: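 A skin model in GastroPlus TCAT started from in silico predicted values for the vehicle, stratum corneum, epidermis and dermis. Its diffusivities and partition coefficients were fitted to skin penetration data: receptor-fluid time course where available, plus skin wash and layer distribution. Parameters were adjusted to minimise model–data difference and then used in the human dermal model. Vehicle/water partitioning is formulation-specific.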
# [4] = Scaling of in vitro CLint to in vivo CLint and CLliver; design: species or system human; settings: scaled from the mean in vitro CLint
# In short: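 Mean in vitro hepatocyte CLint was scaled to in vivo CLint (l/h) using a scaling factor: million cells per gram of liver × grams of liver weight. In vivo CLint was then converted to hepatic clearance with two variations of the well-stirred liver model.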
# [5] = PBK population simulation of plasma concentrations; design: species or system human
# In short: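 GastroPlus population simulations reproduced the clinical designs. Lotion or non-aerosol spray, 2 mg/cm2 over 75% body surface, once at 0 h on day 1 and 4 times daily at 2-h intervals on days 2–4 (mixed multiple-dose profile). Alternatively, a 4% formulation over 90% body surface, about 22 mg/kg bw, in 3 male and 3 female subjects. Simulated-mean/observed-mean ratios for Cmax and AUC0−t; 10th–90th percentiles generated.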
# [6] = pig skin, 24 h, skin surface washed at 8 h; mean; ref Sasson et al. (2009); cited from earlier work
# [7] = human plasma, dermal, ref Schauer et al., 2006, cited from earlier work
smiles,measurement,setting,value
"Cc1ccc(/C=C2/C(=O)C3(C)CCC2C3(C)C)cc1 (stereo not shown) [4-MBC, 4-methylbenzylidene camphor]","blood plasma ratio at 60 min, 5 µM",[1],0.88
same,"fraction unbound at 60 min, 10 µM",Cross filtration,0.0004
same,hepatocyte CLint,[2],30 µL/min/1e6 cells
same,hepatocyte CLint at 0.1 µM,[2],34 µL/min/1e6 cells
same,hepatocyte CLint at 1 µM,[2],32.2 µL/min/1e6 cells
same,hepatocyte CLint at 10 µM,[2],23.8 µL/min/1e6 cells
same,depletion in suspension hepatocytes,"human hepatocytes; human suspension hepatocytes, compared with Naloxone",medium to fast depletion
same,Dermis diffusivity,[3],3.0E−08 cm^2/s
same,Dermis/water partition coefficient,[3],2.0E+00
same,Epidermis/water partition coefficient,[3],1.0E+02
same,Stratum corneum diffusivity,[3],6.1E−11 cm^2/s
same,Stratum corneum/water partition coefficient,[3],1.0E+03
same,Vehicle diffusivity,[3],7.8E−06 cm^2/s
same,Vehicle/water partition coefficient,[3]; vehicle/formulation specific,4.0E+04
same,In vivo CLint scaled,[4],216 l/h/kg liver
same,AUC0 − t Fold Difference (Simulated Mean/Observed Mean),[5]; Female,0.8
same,Cmax Fold Difference (Simulated Mean/Observed Mean),[5]; Female,0.9
same,AUC0 − t Fold Difference (Simulated Mean/Observed Mean),[5]; Male,0.6
same,Cmax Fold Difference (Simulated Mean/Observed Mean),[5]; Male,0.6
same,"Dermal delivery (Epidermis + dermis + receptor fluid), 4-MBC",[6],3.17%
same,"Epidermis + Dermis, distribution of 4-MBC",[6],2.9%
same,"Receptor fluid, distribution of 4-MBC",[6],0.25%
same,"Skin excess, distribution of 4-MBC",[6],4.5%
same,"Total recovery, 4-MBC",[6],87.8%
same,"Total strips (1–40), distribution of 4-MBC",[6],80.1%
same,"Observed AUC0 − t, Geometric mean",[7]; Female,485.6 ng·h/mL
same,"Observed Cmax, Range",[7]; Female,19.8 to 31.2 ng/mL
same,"Observed AUC0 − t, Geometric mean",[7]; Male,987.9 ng·h/mL
same,"Observed Cmax, Range",[7]; Male,19.8 to 83.9 ng/mL
"C=CCN1CC[C@]23c4c5ccc(O)c4O[C@H]2C(=O)CC[C@@]3(O)[C@H]1C5 [Naloxone, reference compound]",hepatocyte CLint,[2],16.4 ± 1.6 µL/min/1e6 cells
same,remaining after 240 min,"human hepatocytes; positive control, human hepatocytes in suspension, 240 min",4.8 ± 1.9%
